Assay results gathered from unrelated publications.
Compare with care: the assays were run in different laboratories.
Oprm1: Mu-type opioid receptor (Oprm1, Mus musculus, UniProt P42866)
Nectin-4: Nectin-4 (Homo sapiens, UniProt Q96NY8)
PFF0160c E182D: Dihydroorotate dehydrogenase (quinone), mitochondrial (PFF0160c, Plasmodium falciparum, UniProt Q08210, E182D)

SMILES | target | test | endpoint | value
Cc1noc(-c2cccs2)c1C(=O)NCCc1cccc(Cl)c1 | Dihydroorotate dehydrogenase (quinone), mitochondrial (PFF0160c, Plasmodium falciparum, UniProt Q08210) | enzyme activity, inhibitor, absorbance | IC50 | 689 nM
O=C(N[C@H]1C=C[C@@]2(O)[C@H]3Cc4ccc(O)c5c4[C@@]2(CCN3CC2CC2)[C@H]1O5)c1c[nH]c2ncccc12 | Oprm1 | ligand displacement, radioligand | Ki | 1.14 nM
CCCC[C@@H]1NC(=O)[C@H](Cc2ccc(O)cc2)NC(=O)[C@@H]2CCCN2C(=O)[C@H](CC(=O)O)NC(=O)[C@H](C)NC(=O)[C@H](Cc2ccccc2)NC(=O)[C@@H]2CSCCC(=O)N3CN(CN(C3)C(=O)CCSC[C@@H](C(=O)N[C@@H](C)C(N)=O)NC1=O)C(=O)CCSC[C@H](NC(C)=O)C(=O)N[C@@H](CC(C)(C)C)C(=O)N1CCC[C@H]1C(=O)N[C@@H](CCC(=O)O)C(=O)N[C@H](CCCCNC(=O)CCc1cn(CCOCCOCCOCCOCCOCCC(=O)NCCCC[C@H]3NC(=O)[C@H](Cc4cccc5ccccc45)NC(=O)[C@@H]4CCCN4C(=O)[C@@H](NC(C)=O)CSCCC(=O)N4CN5CN(C4)C(=O)CCSC[C@H](NC3=O)C(=O)N[C@@H](CCSC)C(=O)N[C@@H](CCCCNC(=N)N)C(=O)N[C@@H](CC(=O)O)C(=O)N[C@@H](Cc3c[nH]c4ccccc34)C(=O)N[C@@H](CO)C(=O)N[C@@H]([C@@H](C)O)C(=O)N3CCC[C@H]3C(=O)N3C[C@H](O)C[C@H]3C(=O)N[C@@H](Cc3c[nH]c4ccccc34)C(=O)N[C@H](C(N)=O)CSCCC5=O)nn1)C(=O)N1CCC[C@H]1C(=O)N[C@@H](Cc1ccc(O)cc1)C(=O)N2 | Nectin-4 | binding, SPR | Kd | 1.3 nM
O=C(N[C@H]1C=C[C@@]2(O)[C@H]3Cc4ccc(O)c5c4[C@@]2(CCN3CC2CC2)[C@H]1O5)c1c[nH]c2ccncc12 | Oprm1 | ligand displacement, radioligand | Ki | 0.7 nM
CCCC[C@@H]1NC(=O)[C@H](Cc2ccc(O)cc2)NC(=O)[C@@H]2CCCN2C(=O)[C@H](CC(=O)O)NC(=O)[C@H](C)NC(=O)[C@H](Cc2ccccc2)NC(=O)[C@@H]2CSCCC(=O)N3CN(CN(C3)C(=O)CCSC[C@@H](C(=O)N[C@@H](C)C(N)=O)NC1=O)C(=O)CCSC[C@H](NC(C)=O)C(=O)N[C@@H](CC(C)(C)C)C(=O)N1CCC[C@H]1C(=O)N[C@@H](CCC(=O)O)C(=O)N[C@H](CCCCNC(=O)CCc1cn(CCOCCOCCOCCOCCOCCC(=O)NCCCC[C@H]3NC(=O)[C@H](Cc4cccc5ccccc45)NC(=O)[C@@H]4CCCN4C(=O)[C@@H](NC(C)=O)CSCCC(=O)N4CN5CN(C4)C(=O)CCSC[C@H](NC3=O)C(=O)N[C@@H](CCSC)C(=O)N[C@@H](CCCCNC(=N)N)C(=O)N[C@@H](CCC(=O)O)C(=O)N[C@@H](Cc3c[nH]c4ccccc34)C(=O)N[C@@H](CO)C(=O)N[C@@H]([C@@H](C)O)C(=O)N3CCC[C@H]3C(=O)N3C[C@H](O)C[C@H]3C(=O)N[C@@H](Cc3c[nH]c4ccccc34)C(=O)N[C@H](C(N)=O)CSCCC5=O)nn1)C(=O)N1CCC[C@H]1C(=O)N[C@@H](Cc1ccc(O)cc1)C(=O)N2 | Nectin-4 | binding, SPR | Kd | 1.8 nM
O=C(N[C@H]1C=C[C@@]2(O)[C@H]3Cc4ccc(O)c5c4[C@@]2(CCN3CC2CC2)[C@H]1O5)c1c[nH]c2cnccc12 | Oprm1 | ligand displacement, radioligand | Ki | 1.16 nM
C[C@@H]1CN(c2ccc(O)c(NS(=O)(=O)c3ccc(-c4ccco4)cc3)c2)C[C@H](C)N1 | PFF0160c E182D | enzyme activity, inhibitor, absorbance | IC50 | 4020 nM
COc1cc2nc(N3CCCN(C)CC3)nc(NC3CCN(Cc4ccccc4)CC3)c2cc1OC | Sigma non-opioid intracellular receptor 1 (SIGMAR1, Homo sapiens, UniProt Q99720) | ligand displacement, radioligand | Ki | > 10000 nM
CCn1cc(C(=O)NC2CCNCC2)n(Cc2ccccc2)c1=O | PFF0160c E182D | enzyme activity, inhibitor, absorbance | IC50 | 8940 nM
CCCC[C@@H]1NC(=O)[C@H](Cc2ccc(O)cc2)NC(=O)[C@@H]2CCCN2C(=O)[C@H](CC(=O)O)NC(=O)[C@H](C)NC(=O)[C@H](Cc2ccccc2)NC(=O)[C@@H]2CSCCC(=O)N3CN(CN(C3)C(=O)CCSC[C@@H](C(=O)N[C@@H](CNC(=O)CCc3cn(CCOCCOCCOCCOCCOCCOCCOCCOCCOCCOCCOCCOCCOCCOCCOCCOCCOCCOCCOCCOCCOCCOCCOCCNC(=O)N[C@H]4CSCCC(=O)N5CN6CN(C5)C(=O)CCSC[C@H](NC(=O)[C@@H](CC(=O)O)NC(=O)[C@H](Cc5cccc7ccccc57)NC(=O)[C@@H]5CCCN5C4=O)C(=O)N[C@@H](CCSC)C(=O)N[C@@H](CCCCNC(=N)N)C(=O)N[C@@H](CC(=O)O)C(=O)N[C@@H](Cc4c[nH]c5ccccc45)C(=O)N[C@@H](CO)C(=O)N[C@@H]([C@@H](C)O)C(=O)N4CCC[C@H]4C(=O)N4C[C@H](O)C[C@H]4C(=O)N[C@@H](Cc4c[nH]c5ccccc45)C(=O)N[C@H](C(N)=O)CSCCC6=O)nn3)C(N)=O)NC1=O)C(=O)CCSC[C@H](NC(=O)[C@H](C)NC(C)=O)C(=O)N[C@@H]([C@@H](C)CC)C(=O)N[C@@H](CCC(=O)O)C(=O)N[C@@H](CCC(=O)O)C(=O)NCC(=O)N[C@@H](CCC(N)=O)C(=O)N[C@@H](Cc1ccc(O)cc1)C(=O)N2 | Nectin-4 | binding, SPR | Kd | 1.8 nM
